Measured values from different studies.

Compound	species	medium	route	dose	setting	quantity	value
Cc1ncc2n1-c1ccc(Cl)cc1C(c1ccccc1F)=NC2	mouse	plasma	intravenous	0.3 mg/kg		AUC(0-inf)	0.15 µM·h
CN1CCCCC1Cn1cc(C(=O)c2cc([N+](=O)[O-])ccc2I)c2ccccc21 (racemic)	mouse	plasma	intravenous	25 mg/kg		AUC	5830 ng·h/mL
CCN(CC)CCCC[C@H](NC(=O)[C@H](CC(C)C)NC(=O)[C@H](C)NC(=O)[C@H](Cc1ccccc1)NC(=O)c1ccc(C(C)(C)C)cc1)C(=O)N[C@@H](CO)C(=O)OC	male Swiss mouse	blood	intravenous	3 mg/kg		AUC(0-inf)	1890 ng·h/mL
CCC[C@@](N)(CO)CCc1ccc(OCCCCCC(C)C)cc1	mouse	plasma	oral	50 mg/kg		AUC(0-t)	5.02 µM·h
C[C@]12CC[C@H](n3ccnc3)CC1=CC[C@@H]1[C@@H]2CC[C@]2(C)C(n3cnc4ccccc43)=CC[C@@H]12.Cl.Cl	male CD-1 mouse	plasma	oral	10 mg/kg		AUC(0-t)	32500 ng·h/mL
CN[C@H](CC(C)C)C(=O)N[C@H]1C(=O)N[C@@H](CC(N)=O)C(=O)N[C@H]2C(=O)NC3C(=O)N[C@H](C(=O)N[C@H](C(=O)NCCC[N+](C)(C)C)c4cc(O)cc(O)c4-c4cc3ccc4O)[C@H](O)c3ccc(c(Cl)c3)Oc3cc2cc(c3OC2OC(CO)C(O)[C@H](O)[C@@H]2O[C@H]2CC(C)(NCc3ccc(-c4ccc(Cl)cc4)cc3)[C@H](O)[C@H](C)O2)Oc2ccc(cc2Cl)[C@H]1O (some centres unmarked)	mouse	plasma	intravenous	50 mg/kg		AUC	430000 ng·h/mL
Cc1cc(C)nc(Nc2ncc(C(=O)NCCc3c(C)[nH]c4ccccc34)cn2)c1	C57BL/6 mouse	plasma	intraperitoneal	8.8 mg/kg		AUC(0-inf)	1050 ng·h/mL
NCC(=O)Nc1ccc(-n2nc(C(F)(F)F)cc2-c2ccc3c(ccc4ccccc43)c2)cc1	mouse	plasma	oral	80 mg/kg	single dose	AUC(0-inf)	81800 ng·h/mL
